Measurements from different studies.
Each line is one published result; the experiments were not run side by side.

O=S(=O)(c1ccc(-c2ccc3nccc(Nc4ccncn4)c3c2)cc1)N1CCOCC1  concentration (female BALB/c mouse, plasma; intraperitoneal, 10 mg/kg, 24 h): 0 ng/mL
COc1cc(/C=C/c2ccccc2)cc(OC)c1  chromatographic logP (HPLC): > 3.14
O=C1NN=C(N=Cc2ccccc2O)C1=NNn1c(-c2ccccc2)nc2ccccc2c1=O  logP: 3.68
c1ccc(-c2nc(N3CCC(c4ccccn4)C3)c3ccccc3n2)nc1 (stereo not drawn)  concentration (female BALB/c mouse, plasma; oral, 50 mg/kg, 1 h): 2940 ng/mL
COc1ccc2nccc(N3CCc4c(cc(Cn5ccnc5)cc4-c4cn(C)nc4C(F)(F)F)C3=O)c2c1  half-life (male CD-1 mouse, plasma; oral, 10 mg/kg): 1.2 h
CC(C)(C)c1ccc(O)c(CN(Cc2cc(C(C)(C)C)ccc2O)C2CCC(NC(N)=O)CC2)c1 (stereo not drawn)  half-life (male C57BL/6 mouse, brain; intraperitoneal, 5 mg/kg, single dose): 7.1 h
CC1=NN(CNc2ccccc2)C(=O)C1=NNn1c(-c2ccccc2)nc2ccccc2c1=O  logP: 4.49
CC(C)(Nc1nc(-c2ccccn2)nc2ccccc12)c1ccccn1  concentration (female BALB/c mouse, plasma; intravenous, 1 mg/kg, 15 min): 963 ng/mL
CC[C@H](C)[C@@H]1NC(=O)[C@@](C)(NC(=O)[C@H](CCCNC(=N)N)NC(=O)[C@H](CC(C)C)NC(=O)[C@@H](NC(=O)[C@H](CCC(N)=O)NC(=O)[C@H](CC(C)C)NC(C)=O)[C@@H](C)O)CCCC=CCCC[C@@](C)(C(=O)N[C@@H](CC(C)C)C(=O)N[C@@H](Cc2ccc3ccccc3c2)C(N)=O)NC(=O)[C@H](CCCNC(=N)N)NC(=O)[C@H](CCC(N)=O)NC1=O  half-life (male BALB/c mouse, plasma; intramuscular, 5 mg/kg): 10.6 h
O=c1c(O)c(-c2ccc(O)c(O)c2)oc2cc(O)cc(O)c12  MRT(0-t) (human, plasma; oral, 500 mg, single dose, fasted, healthy volunteers): 6.84 h
CC(C)Oc1cccc(-c2cnc(N3CCC(C(N)=O)CC3)s2)c1  concentration (male Swiss mouse, brain; oral, 30 mg/kg, 1 h, single dose): 207 ng/g
O=c1nc(N2CCN(CC3CCCCC3)CC2)sc2c([N+](=O)[O-])cc(C(F)(F)F)cc12  concentration (CD-1 mouse, lung; oral, 100 mg/kg, 15 min): 431 ng/mL
COc1cc(/C=C/c2ccc(O)cc2)cc(OC)c1  chromatographic logP (HPLC): > 3.14
N#CN1C[C@H](n2nc(-c3ccc(Oc4ccc(Cl)cn4)cc3)c(C(N)=O)c2N)CCC12CC2  MRT (human, plasma; oral, 600 mg, fasted): 31.6 h
CC(C)(O)c1ccccc1-c1ccc2[nH]c(/C=C/c3ccc(C(F)(F)F)cc3)nc2c1  MRT (male human, plasma; oral, 2 mg, single dose, fasted, healthy volunteers): 77.2 h
O=C(O)C1CCN(c2ncc(-c3ccc4c(c3)OCCCO4)s2)CC1  concentration (male Swiss mouse, plasma; oral, 30 mg/kg, 24 h, single dose): 1570 ng/mL
c1cnc2ccc(Nc3nc(NC4CC4)c4nc[nH]c4n3)cc2c1  MRT(0-t) (human, plasma; oral, 200 mg/m², patients): 5.7 h
COc1cc(O)cc(/C=C/c2ccccc2)c1  chromatographic logP (HPLC): > 3.14
O=C1NN=C(N=Cc2ccc(O)cc2O)C1=NNn1c(-c2ccccc2)nc2ccccc2c1=O  logP: 3.38
CS(=O)(=O)CCC#N  MRT (human, plasma; oral, 100 mg, single dose, fasted): 30.5 h
CC(C)CN(C[C@@H](O)[C@H](Cc1ccccc1)NC(=O)O[C@H]1CO[C@H]2OCC[C@H]21)S(=O)(=O)c1ccc(N)cc1  concentration (BALB/c mouse, plasma; intravenous, 2.5 mg/kg, 6 h): 4.19 ng/mL
